This passage reports Activity and Kd results from ChEMBL document CHEMBL4017522, “Stilbene Boronic Acids Form a Covalent Bond with Human Transthyretin and Inhibit Its Aggregation” (J Med Chem, 2017).

Each structure is given as a SMILES string. Activity calls are given as the source filed them. The calls are words filed in the database; no cut-off is given here.

For orientation: Kd means the free concentration of one partner at which half of the binding sites on the other are occupied at equilibrium, for simple one-to-one binding.

The target of assay [1] is T1, Transthyretin (Homo sapiens, UniProt P02766). The assay is described as follows: Inhibition human wild type TTR expressed in Escherichia coli BL-21 assessed as fibril formation at 14.4 uM incubated for 30 mins after 96 hrs by light scattering method relative to control. Further details: scale not given: the % may be the effect or the level left. The essentials:
(§1)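 Ligand (7.2 or 14.4 μM) preincubated 30 min with TTR tetramers (7.2 μM, wild-type or V30M), then diluted twofold into 50 mM sodium acetate, pH 4.4, 100 mM KCl. Turbidity read as A400 at 0 and 96 h, four replicates; percent fibril formation = ligand-well A400 gain over DMF vehicle-well gain ×100, standard deviations propagated.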

For assay [2], the system named is Transthyretin (Homo sapiens), P02766 [V50M]. The experiment in a line: Inhibition of human TTR V30M mutant expressed in Escherichia coli BL-21 assessed as fibril formation at 7.2 uM incubated for 30 mins measured after 96 hrs by light scattering method relative to control. Also noted: scale not given: the % may be the effect or the level left.
The test system is the same in assay [3]. The assay is described as follows: Inhibition of human TTR V30M mutant expressed in Escherichia coli BL-21 assessed as fibril formation at 14.4 uM incubated for 30 mins measured after 96 hrs by light scattering method relative to control. Further details: scale not given: the % may be the effect or the level left.
The target of assay [4] is T1, Transthyretin. The experiment in a line: Inhibition of human wild type TTR expressed in Escherichia coli BL-21 assessed as fibril formation at 7.2 uM incubated for 30 mins measured after 96 hrs by light scattering method relative to control. Further details: scale not given: the % may be the effect or the level left. The essentials:
as §1

In assay [5] the target is T1, Transthyretin. The experiment in a line: Competitive binding affinity to human wild type TTR expressed in Escherichia coli BL-21 assessed as equilibrium dissociation constant of second site in presence of ANS by spectrofluorometer.
In assay [6] the target is T1, Transthyretin. The experiment in a line: Reversible binding affinity to human wild type TTR expressed in Escherichia coli BL-21 at 360 uM by mass spectrometry.

On to `O=C(O)c1ccc2nc(-c3cc(Cl)cc(Cl)c3)oc2c1`, for which the Activity stood at 0% in assay [1], 5% in assay [2], 8% in assay [3] and 22% in assay [4].
In the case of `Oc1ccc(/C=C/c2cc(O)cc(O)c2)cc1` [RESVERATROL], the Activity in assay [1] came out at 9%; in assay [4], 28%. Moreover, in assay [5], the Kd came out at 470 nM.
Consider `O=C(O)c1cccc(/C=C/c2ccc(O)cc2Cl)c1`, for which the Activity in assay [1] worked out at 3%; in assay [2] it was 41%; in assay [3], 9%; in assay [4], 21%. In addition, the Kd in assay [5] was 470 nM.
`OB(O)c1ccc(/C=C/c2cc(O)cc(O)c2)cc1`: the Activity in assay [1] turned out to be 9%; in assay [2] it was 48%; in assay [3], 23%; in assay [4], 21%. Also, in assay [5], the equilibrium dissociation constant (Kd) is 470 nM.
With `OB(O)c1cccc(/C=C/c2ccc(B(O)O)cc2Cl)c1`, the Activity in assay [1] was determined as 10%; in assay [2], 54%; in assay [3], 16%; in assay [4] it was 26%.
Regarding `O=C(O)c1cccc(/C=C/c2ccc(B(O)O)cc2)c1`, the Activity in assay [1] was determined as 11%; in assay [2], 48%; in assay [3], 28%; in assay [4], 21%. In assay [5], the Kd was 990 nM.
For `O=C(O)c1cccc(/C=C/c2ccc(O)cc2)c1` the same measures were 77%, 112%, 120%, 75% and 1800 nM.
For `O=C(O)c1cccc(/C=C/c2ccc(B(O)O)cc2Cl)c1` the same measures were 4%, 32%, 10%, 16% and 450 nM.
Consider `OB(O)c1ccc(/C=C/c2ccc(B(O)O)cc2Cl)c(Cl)c1`, for which the Activity in assay [1] amounted to 3%; in assay [2], 32%; in assay [3] it was 8%; in assay [4], 20%. In addition, the Kd in assay [5] worked out at 470 nM. Besides, in assay [6], the result was Active.
As to `OB(O)c1ccc(/C=C/c2cc(O)cc(O)c2)c(Cl)c1`, the Activity in assay [1] came to 4%; in assay [2], 36%; in assay [3] it was 12%; in assay [4], 19%. For the same compound, the Kd in assay [5] was determined as 440 nM.
The corresponding values for `Oc1ccc(/C=C/c2ccc(O)cc2Cl)c(Cl)c1` are 12%, 62%, 27%, 30% and 820 nM.
Take `Oc1cc(O)cc(/C=C/c2ccc(O)cc2Cl)c1`: the Activity amounted to 7% in assay [1], 44% in assay [2], 14% in assay [3] and 22% in assay [4]. Besides, the Kd in assay [5] was determined as 730 nM.
